From ChEMBL document CHEMBL3576819, “Design, synthesis, biological evaluation and molecular docking studies of phenylpropanoid derivatives as potent anti-hepatitis B virus agents” (Eur J Med Chem, 2015)

Experiments:
Hepatitis B virus [1] = assay: Antiviral activity against Hepatitis B virus infected in human HepG2.2.15 cells assessed as inhibition of HBsAg secretion at 75 uM after 6 days by ELISA; format: functional; conditions: HepG2 2.2.15, 144 h
Outline: (§1)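 HepG2.2.15 cells (MEM, 10% FBS, 380 µg/ml G418) seeded at 1×10^5 cells/ml, held 24 h at 37 °C, then treated with various drug concentrations; medium with drug renewed every 3 d for up to 9 d. Culture medium sampled on days 3, 6 and 9, stored at -20 °C, and assayed for secreted antigen. Lamivudine as positive control; IC50 = 50% inhibition of secretion; means of at least two experiments.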

Hepatitis B virus [2] = assay: Antiviral activity against Hepatitis B virus infected in human HepG2.2.15 cells assessed as inhibition of HBsAg secretion at 150 uM after 3 days by ELISA; format: functional; conditions: HepG2 2.2.15, 72 h; outline: as §1
Hepatitis B virus [3] = assay: Antiviral activity against Hepatitis B virus infected in human HepG2.2.15 cells assessed as inhibition of HBsAg secretion at 300 uM after 9 days by ELISA; format: functional; conditions: HepG2 2.2.15, 216 h; outline: as §1
Hepatitis B virus [4] = assay: Antiviral activity against Hepatitis B virus infected in human HepG2.2.15 cells assessed as inhibition of HBsAg secretion at 150 uM after 6 days by ELISA; format: functional; conditions: HepG2 2.2.15, 144 h; outline: as §1
Hepatitis B virus [5] = assay: Antiviral activity against Hepatitis B virus infected in human HepG2.2.15 cells assessed as inhibition of HBsAg secretion at 37.5 uM after 9 days by ELISA; format: functional; conditions: HepG2 2.2.15, 216 h; outline: as §1
Hepatitis B virus [6] = assay: Antiviral activity against Hepatitis B virus infected in human HepG2.2.15 cells assessed as cell survival at 150 uM after 9 days (reference value: 100%); format: functional; conditions: HepG2 2.2.15, 216 h
Outline: (§2)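 HepG2.2.15 cells (MEM, 10% FBS, 380 µg/ml G418, 37 °C, 5% CO2) seeded at 1×10^5 cells/ml, cultured 24 h, then exposed to various drug concentrations; drug-containing medium renewed every 3 d. OD read at 450 nm after 9 days; percent cell death calculated; CC50 = concentration killing 50% of cells. Means of at least two experiments.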

Hepatitis B virus [7] = assay: Antiviral activity against Hepatitis B virus infected in human HepG2.2.15 cells assessed as inhibition of HBeAg secretion at 75 uM after 6 days by ELISA; format: functional; conditions: HepG2 2.2.15, 144 h; outline: as §1
Hepatitis B virus [8] = assay: Antiviral activity against Hepatitis B virus infected in human HepG2.2.15 cells assessed as inhibition of HBsAg secretion at 75 uM after 9 days by ELISA; format: functional; conditions: HepG2 2.2.15, 216 h; outline: as §1
[9] = Selectivity index, ratio of CC50 for human HepG2.2.15 cells to IC50 for Hepatitis B virus infected in human HepG2.2.15 cells assessed as inhibition of HBeAg secretion; format: functional
Outline: (§3)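 Selectivity index computed as CC50/IC50, with CC50 from cell death of HepG2.2.15 cells after 9 days of treatment (OD 450 nm) and IC50 from 50% inhibition of HBeAg or HBsAg secretion in the same cells; medium with drug renewed every 3 d.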

Hepatitis B virus [10] = assay: Antiviral activity against Hepatitis B virus infected in human HepG2.2.15 cells assessed as inhibition of HBeAg secretion by ELISA; format: functional, organism-based; conditions: HepG2 2.2.15; outline: as §1
[11] = Selectivity index, ratio of CC50 for human HepG2.2.15 cells to IC50 for Hepatitis B virus infected in human HepG2.2.15 cells assessed as inhibition of HBsAg secretion; format: functional; outline: as §3
Hepatitis B virus [12] = assay: Antiviral activity against Hepatitis B virus infected in human HepG2.2.15 cells assessed as inhibition of HBeAg secretion at 37.5 uM after 9 days by ELISA; format: functional; conditions: HepG2 2.2.15, 216 h; outline: as §1
Hepatitis B virus [13] = assay: Antiviral activity against Hepatitis B virus infected in human HepG2.2.15 cells assessed as inhibition of HBsAg secretion by ELISA; format: functional, organism-based; conditions: HepG2 2.2.15; outline: as §1
Hepatitis B virus [14] = assay: Antiviral activity against Hepatitis B virus infected in human HepG2.2.15 cells assessed as inhibition of HBeAg secretion at 300 uM after 9 days by ELISA; format: functional; conditions: HepG2 2.2.15, 216 h; outline: as §1
Hepatitis B virus [15] = assay: Antiviral activity against Hepatitis B virus infected in human HepG2.2.15 cells assessed as inhibition of HBsAg secretion at 75 uM after 3 days by ELISA; format: functional; conditions: HepG2 2.2.15, 72 h; outline: as §1
Hepatitis B virus [16] = assay: Antiviral activity against Hepatitis B virus infected in human HepG2.2.15 cells assessed as inhibition of HBeAg secretion at 75 uM after 9 days by ELISA; format: functional; conditions: HepG2 2.2.15, 216 h; outline: as §1
Hepatitis B virus [17] = assay: Antiviral activity against Hepatitis B virus infected in human HepG2.2.15 cells assessed as cell survival at 37.5 uM after 9 days (reference value: 100%); format: functional; conditions: HepG2 2.2.15, 216 h; outline: as §2
Hepatitis B virus [18] = assay: Antiviral activity against Hepatitis B virus infected in human HepG2.2.15 cells assessed as inhibition of HBeAg secretion at 300 uM after 6 days by ELISA; format: functional; conditions: HepG2 2.2.15, 144 h; outline: as §1
Hepatitis B virus [19] = assay: Antiviral activity against Hepatitis B virus infected in human HepG2.2.15 cells assessed as inhibition of HBeAg secretion at 150 uM after 3 days by ELISA; format: functional; conditions: HepG2 2.2.15, 72 h; outline: as §1
Hepatitis B virus [20] = assay: Antiviral activity against Hepatitis B virus infected in human HepG2.2.15 cells assessed as inhibition of HBeAg secretion at 37.5 uM after 3 days by ELISA; format: functional; conditions: HepG2 2.2.15, 72 h; outline: as §1
Hepatitis B virus [21] = assay: Antiviral activity against Hepatitis B virus infected in human HepG2.2.15 cells assessed as inhibition of HBeAg secretion at 150 uM after 6 days by ELISA; format: functional; conditions: HepG2 2.2.15, 144 h; outline: as §1
Hepatitis B virus [22] = assay: Antiviral activity against Hepatitis B virus infected in human HepG2.2.15 cells assessed as cell survival at 75 uM after 9 days (reference value: 100%); format: functional; conditions: HepG2 2.2.15, 216 h; outline: as §2
Hepatitis B virus [23] = assay: Antiviral activity against Hepatitis B virus infected in human HepG2.2.15 cells assessed as inhibition of HBsAg secretion at 37.5 uM after 6 days by ELISA; format: functional; conditions: HepG2 2.2.15, 144 h; outline: as §1
Hepatitis B virus [24] = assay: Antiviral activity against Hepatitis B virus infected in human HepG2.2.15 cells assessed as inhibition of HBeAg secretion at 75 uM after 3 days by ELISA; format: functional; conditions: HepG2 2.2.15, 72 h; outline: as §1
Hepatitis B virus [25] = assay: Antiviral activity against Hepatitis B virus infected in human HepG2.2.15 cells assessed as inhibition of HBsAg secretion at 150 uM after 9 days by ELISA; format: functional; conditions: HepG2 2.2.15, 216 h; outline: as §1
Hepatitis B virus [26] = assay: Antiviral activity against Hepatitis B virus infected in human HepG2.2.15 cells assessed as inhibition of HBsAg secretion at 300 uM after 3 days by ELISA; format: functional; conditions: HepG2 2.2.15, 72 h; outline: as §1
Hepatitis B virus [27] = assay: Antiviral activity against Hepatitis B virus infected in human HepG2.2.15 cells assessed as inhibition of HBeAg secretion at 37.5 uM after 6 days by ELISA; format: functional; conditions: HepG2 2.2.15, 144 h; outline: as §1
Hepatitis B virus [28] = assay: Antiviral activity against Hepatitis B virus infected in human HepG2.2.15 cells assessed as cell survival at 300 uM after 9 days (reference value: 100%); format: functional; conditions: HepG2 2.2.15, 216 h; outline: as §2
Hepatitis B virus [29] = assay: Antiviral activity against Hepatitis B virus infected in human HepG2.2.15 cells assessed as inhibition of HBeAg secretion at 150 uM after 9 days by ELISA; format: functional; conditions: HepG2 2.2.15, 216 h; outline: as §1
[30] = Cytotoxicity against human HepG2.2.15 cells assessed as cell death after 9 days by MTT assay; format: cell-based, HepG2 2.2.15; outline: as §2
Hepatitis B virus [31] = assay: Antiviral activity against Hepatitis B virus infected in human HepG2.2.15 cells assessed as inhibition of HBeAg secretion at 300 uM after 3 days by ELISA; format: functional; conditions: HepG2 2.2.15, 72 h; outline: as §1
Hepatitis B virus [32] = assay: Antiviral activity against Hepatitis B virus infected in human HepG2.2.15 cells assessed as inhibition of HBsAg secretion at 300 uM after 6 days by ELISA; format: functional; conditions: HepG2 2.2.15, 144 h; outline: as §1

SMILES: COc1cc(/C=C/C(=O)O/N=C/c2ccccn2)cc(OC)c1OC
- inhibition at 75 µM (Hepatitis B virus [1]): 17.2%
- inhibition at 150 µM (Hepatitis B virus [2]): 8.39%
- inhibition at 300 µM (Hepatitis B virus [3]): 66.7%
- inhibition at 150 µM (Hepatitis B virus [4]): 29.6%
- inhibition at 37.5 µM (Hepatitis B virus [5]): 24.1%
- viability at 150 µM (Hepatitis B virus [6]): 98.1%
- inhibition at 75 µM (Hepatitis B virus [7]): 29.2%
- inhibition at 75 µM (Hepatitis B virus [8]): 39.2%
- Ratio CC50/IC50 [9]: 5.25
- IC50 (Hepatitis B virus [10]): 150 µM
- Ratio CC50/IC50 [11]: 5.52
- inhibition at 37.5 µM (Hepatitis B virus [12]): 30.2%
- IC50 (Hepatitis B virus [13]): 143 µM
- inhibition at 300 µM (Hepatitis B virus [14]): 61.1%
- inhibition at 75 µM (Hepatitis B virus [15]): 2.96%
- inhibition at 75 µM (Hepatitis B virus [16]): 41.2%
- viability at 37.5 µM (Hepatitis B virus [17]): 108%
- inhibition at 300 µM (Hepatitis B virus [18]): 53.6%
- inhibition at 150 µM (Hepatitis B virus [19]): 28.2%
- inhibition at 37.5 µM (Hepatitis B virus [20]): 13.4%
- inhibition at 150 µM (Hepatitis B virus [21]): 35.1%
- viability at 75 µM (Hepatitis B virus [22]): 107%
- inhibition at 37.5 µM (Hepatitis B virus [23]): 12.7%
- inhibition at 75 µM (Hepatitis B virus [24]): 20.3%
- inhibition at 150 µM (Hepatitis B virus [25]): 47.3%
- inhibition at 300 µM (Hepatitis B virus [26]): 15.1%
- inhibition at 37.5 µM (Hepatitis B virus [27]): 21.4%
- viability at 300 µM (Hepatitis B virus [28]): 89%
- inhibition at 150 µM (Hepatitis B virus [29]): 47.9%
- CC50 at 216 h [30]: 787 µM
- inhibition at 300 µM (Hepatitis B virus [31]): 34.2%
- inhibition at 300 µM (Hepatitis B virus [32]): 40.5%
